# According to paper PMC3867294 (Biochemical and biophysical research communications, 2013):
# What was measured:
# [1] = tested on: LPS-mediated inflammation in rats; assay type: in vivo; details: n=3 rats/group
# [2] = tested on: LPS-mediated inflammation in rats; test: Protocol 1: plasma cytokines; assay type: in vivo, Sprague-Dawley rats
# [3] = tested on: liver inflammation in endotoxemic rats; test: Liver histology; assay type: in vivo, Sprague-Dawley rats; details: 2.5 mg/kg mR18L i.p. without LPS; H&E sections; n=3
# Procedure, shortened: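 Male Sprague-Dawley rats received test compound 2.5 mg/kg i.p., with or without LPS 5 mg/kg i.p. one minute before, and were killed at 2 h. Liver was formalin-fixed, paraffin-embedded, cut at 5 μm and H&E-stained. A blinded pathologist scored it subjectively. Segmented neutrophils were counted at x40, 30 fields from 10 random portal areas. n=3 control, n=4 LPS groups.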
# iNOS (NOS2) in rat liver = test: iNOS expression in liver tissue by immunoblotting; assay type: in vivo, Sprague-Dawley rats; details: 2.5 mg/kg mR18L with 5 mg/kg LPS; 2h post LPS; immunoblot, n=6 in LPS groups; P<0.05 vs LPS alone
# [4] = tested on: endotoxin activity of LPS; test: Endotoxin activity in rat plasma by LAL assay, protocol 1; assay type: in vivo, Sprague-Dawley rats; details: 2h post 5 mg/kg LPS and 2.5 mg/kg mR18L, n=5-7/group, P<0.05 vs LPS alone
# Procedure, shortened: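 Adult male Sprague-Dawley rats (322±8 g) got E. coli 026:B6 LPS at 5 mg/kg i.p. and, one minute later, test compound at 2.5 mg/kg i.p. at a different site. Rats were killed at 2 h and the plasma was frozen. Endotoxin activity was read by kinetic-colorimetric LAL assay, n=5–7/group. Groups were compared by one-way ANOVA with Bonferroni, mean±SEM.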
# [5] = tested on: LPS-mediated inflammation in rats; test: Protocol 2: mR18L one hour post LPS, rat plasma at 6h post LPS; assay type: in vivo, Sprague-Dawley rats; details: 2.5 mg/kg mR18L one hour post 5 mg/kg LPS
# Procedure, shortened: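 Rats got LPS (E. coli 026:B6, 5 mg/kg i.p.), then test compound 2.5 mg/kg one hour later; n=5/group. Plasma was taken at baseline and 6 h. Measures: cholesterol and triglycerides by kit; IL-6 and IL-10 by ELISA; endotoxin by kinetic LAL. PON1 was read as paraoxon-driven 4-nitrophenol release at 405 nm. Tests: paired t-test vs baseline, unpaired vs LPS.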
# [6] = tested on: atherosclerosis and plasma cholesterol in mouse models; details: oral and intravenous administration; cited from earlier work
# [7] = cited from earlier work
# hepatocytes = details: in-vitro; cited from earlier work
# [8] = 2.5 mg/kg mR18L i.p. one minute post 5 mg/kg LPS, 2h post LPS, n=5-7 rats/group
substance,measurement,setting,value
"Ac-GFRRFLGSWARIYRAFVG-NH2 [mR18L, Ac-G-F-R-R-F-L-G-S-W-A-R-I-Y-R-A-F-V-G-NH2]",tolerance to mR18L,"[1]; 1, 2.5 and 5 mg/kg mR18L i.p. one minute post 5 mg/kg LPS i.p.",All rats demonstrated tolerance
same,LPS-mediated plasma elevation of TNF-α,"[1]; starting at the lowest tested dose of 1 mg/kg mR18L i.p., 5 mg/kg LPS",significantly reduced
same,LPS-mediated elevation of plasma IL-6,[2]; [8],significantly reduced
same,LPS-mediated elevation of plasma TNF-α,[2]; [8],significantly reduced
same,plasma anti-inflammatory cytokine IL-10,[2]; [8],without significantly reducing
same,"normal levels of TNF-α, IL-6 and IL-10 in rat plasma, mR18L administered alone","[2]; 2.5 mg/kg mR18L i.p. without LPS, 2h, n=5 rats/control group",no effects
same,"liver morphology and histology, mR18L alone",[3],normal morphological and histological features without signs of inflammation or tissue damage
same,LPS-mediated iNOS elevation in liver,iNOS (NOS2) in rat liver,reduced
same,endotoxin activity in plasma of LPS-treated rats,[4],significantly reduced
same,increase of plasma PON1 activity in LPS-treated rats,"[5]; n=5, P<0.05 vs baseline",15%
same,LPS-mediated elevation of plasma triglyceride,[5]; n=5 rats/group,reduced
same,plasma cholesterol,[5]; n=5 rats/group,not affecting
same,reduction of plasma levels of IL-6,"[5]; n=5 rats/group, vs LPS",57%
same,reduction of plasma levels of IL-10,"[5]; n=5 rats/group, vs LPS",38%
same,increase of IL-10 to IL-6 ratio,[5]; not shown,24%
same,reduction of plasma endotoxin activity,"[5]; LAL assay, n=5 rats/group, vs LPS",30%
same,atherosclerotic lesion formation,[6],inhibited
same,"plasma cholesterol levels, mainly VLDL",[6],decreased
same,lytic properties relative to 18L,[7],substantially reduced lytic properties
same,uptake of atherogenic lipoproteins by hepatocytes,hepatocytes,able to enhance uptake
